Source: PubChem
iPSC survival up – enhancers of single-cell hiPSC survival, primary screen, ATPlite luminescence | 100% = ROCK inhibitor wells, 0% = DMSO | survival enhancement, % at 20 µM | actives 0.044% (n = 360,000); in the data active means survival enhancement above about 18%;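 further: cells exposed to compounds for 16 hours before the ATP read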
Apaf1 inhib – inhibitors of human Apaf-1 apoptosome, primary screen, biochemical, DEVD-Rh110 fluorescence, uHTS; reconstituted apoptosome caspase-3 activity; inhibition, % at 20 µM; actives 0.71% (n = 330,000); AID 489030, 2010; active means inhibition of at least 40% at 20 µM
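Material: reconstituted apoptosome with Apaf-1, cytochrome c, caspase-9, procaspase-3, dATP. Technique: Rh110 fluorescence intensity. Buffer or medium: pH 7.5 Hepes buffer with CHAPS, BSA, DTT. Times: 30 min plus 50 min, RT.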
MPTP inh – mitochondrial permeability transition pore inhibitors, primary screen, biochemical, isolated mouse mitochondria, absorbance | AID 602449, 2012 | actives 1.4% (n = 360,000) | Ca2+ swelling absorbance, 30 min | inhibition, % at 10 µM;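 active means inhibition of 50% or more, scaled per plate between neutral and stimulator controls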
Granule exo inh – LAMP-1 surface exposure blockers, TALL-104 cells – cell-based, flow cytometry, MLPCN library, primary screen. inhibition, % at 10 µM. TALL-104 LAMP-1 surface exposure; cells stimulated with thapsigargin and PMA. actives 0.66% (n = 360,000). AID 651702, 2012;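 active means inhibition above about 55%, limit read from the data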
UBC13 polyUb – UBC13 polyubiquitin chain formation inhibitors, primary screen, biochemical, TR-FRET, uHTS; Ubiquitin-conjugating enzyme E2 N (Homo sapiens), P61088; inhibition, % at 20 µM; actives 0.47% (n = 330,000); AID 485273, 2010; in the data active means inhibition above about 45%, passing the limit was not always enough
Target sequence (P61088 whole entry, looked up): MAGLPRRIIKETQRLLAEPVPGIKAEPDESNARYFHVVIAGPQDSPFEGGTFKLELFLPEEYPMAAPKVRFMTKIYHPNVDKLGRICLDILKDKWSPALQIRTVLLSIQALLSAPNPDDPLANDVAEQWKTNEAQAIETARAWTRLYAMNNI
MIN6 prolif – inducers of MIN6 beta-cell proliferation, primary screen, ATP luminescence, uHTS; actives 0.29% (n = 330,000); proliferation, % at 10 µM; AID 2380, 2010; MIN6 cells proliferation, ATPlite luminescence, 48 h; cells starved in 0.2% serum; 100% = growth in 10% serum;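 active means compounds whose signal lies at least 3.5 SD above the mean of all wells on their plate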
Casp3 counter – CASP3 inhibitor validation, counterassay for project on UBE2N polyubiquitination blockers, biochemical, one dose. actives 4% (n = 1,400). AID 488856, 2010. inhibition, % at 20 µM. Recombinant caspase-3, Caspase-Glo 3/7 luminescence, 60 min. shares compounds with UBC13 polyUb;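 active means mean inhibition across replicates above about 26%, limit read from the data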
Target sequence (P42574 whole entry, looked up): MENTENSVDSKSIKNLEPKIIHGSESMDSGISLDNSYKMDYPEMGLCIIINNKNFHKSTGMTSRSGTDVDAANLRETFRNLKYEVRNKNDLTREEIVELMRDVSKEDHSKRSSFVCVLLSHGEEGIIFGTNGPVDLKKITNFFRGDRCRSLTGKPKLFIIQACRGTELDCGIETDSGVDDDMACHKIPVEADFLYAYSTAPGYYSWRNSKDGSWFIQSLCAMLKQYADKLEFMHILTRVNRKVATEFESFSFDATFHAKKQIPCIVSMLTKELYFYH
UBC13 confirm – UBC13 polyubiquitination inhibitors, single-point retest, confirmation, biochemical, TR-FRET, single concentration | shares compounds with UBC13 polyUb | inhibition, % at 10 µM | AID 488859, 2010 | actives 68% (n = 1,400); in the data active means inhibition above about 45%
A number is an active result; . = inactive; / = not tested or not shown. Compounds with a hit are over-represented: about 3% of the library has one in this group of screens.

SMILES	iPSC survival up	Apaf1 inhib	MPTP inh	Granule exo inh	UBC13 polyUb	MIN6 prolif	Casp3 counter	UBC13 confirm
COc1cc(NC(=S)NCCN2CCOCC2)cc(OC)c1OC	.	.	.	.	61	.	.	.
COc1ccccc1NC(=O)c1cc(S(=O)(=O)NCc2ccccc2)ccc1F	.	.	.	.	63.0	.	.	74.8
O=C1c2cccc3cccc(c23)C(=O)N1Cc1cccnc1	.	.	.	.	65	.	.	83
NC(N)=N/N=C/c1ccc(OCc2ccccc2)cc1	.	.	.	.	50	.	.	53
Oc1cc(Nc2ccncc2)cc2cccnc12	.	.	.	.	103.5	.	.	108.9
CCN(CC)C(=O)c1[nH]cnc1C(=O)NCC(=O)OC(C)(C)C	.	.	.	.	.	.	/	/
CCNC(=O)C1(C)CCN(C(=O)c2cccs2)C1 (configuration not stated)	.	/	.	.	/	/	/	/
Cc1ccc([C@H]2N[C@]3(CCCN(Cc4ccc(Cl)cc4)C3=O)[C@H]3C(=O)N(Cc4ccccc4)C(=O)[C@@H]23)cc1	.	/	.	.	/	/	/	/
CC[C@@H](C)[C@@H]1CN([C@@H](CN2CCC[C@H]2CN2C(N)=NC[C@H]2CC(C)C)C(C)C)C(=N)N1CCCC1CCCC1	.	.	.	.	66.3	.	.	58.5
O=C(O)c1c[nH]c2ccc(S(=O)(=O)N3CCN(c4ccc(F)cc4)CC3)cc2c1=O	.	.	.	.	.	.	/	/
COc1ccc(NC(=O)N(C)C[C@H]2Oc3c(NC(=O)C4CCCCC4)cccc3C(=O)N([C@H](C)CO)C[C@@H]2C)cc1	.	.	.	.	.	.	/	/
COc1ccc(NC(=O)Nc2ccccc2SC)cc1	.	.	.	.	.	.	/	/
CCC(C(=O)N1CCOCC1)n1nc(C)c2c(C)n(-c3ccccc3)nc2c1=O (configuration not stated)	.	.	.	.	.	.	/	/
CCCCn1c(=N)n(CC(O)COc2ccc(C)cc2)c2ccccc21 (configuration not stated)	.	.	.	.	.	.	/	/
C#CCOCCOCCOCCNc1nc(N2CCN(C(=O)[C@H]([C@@H](C)CC)n3cc(CCCN=C(N)N)nn3)CC2)nc(N2CCN(C(=O)[C@H](CCCCN)n3cc(CCCC)nn3)CC2)n1	.	.	.	.	71.0	.	.	46.7
COc1ccc(C(=O)NCCCN2CCCC2=O)cc1S(=O)(=O)N1CCOCC1	.	/	.	.	/	/	/	/
CCC(C)(C)C1CCC(NC(=O)c2ccc(S(=O)(=O)N3CCOCC3)cc2)CC1 (configuration not stated)	.	.	.	.	.	.	/	/
Nc1ccc(OCCCc2c(N)nc(N)nc2N)cc1	.	.	.	.	47	.	.	64
C[C@@H]1O[C@@H](O[C@H]2[C@H](Oc3cc(O)c4c(c3)OC(c3ccc(O)cc3)CC4=O)O[C@H](CO)[C@@H](O)[C@@H]2O)[C@H](O)[C@H](O)[C@H]1O (some centres not stated)	.	.	.	.	97	.	.	100
O=c1[nH]c(=O)n(CCCc2ccccc2)cc1-c1ccccc1	.	/	.	.	/	/	/	/
C[C@@H]1O[C@@H](O[C@H]2[C@H](Oc3cc(O)c4c(c3)O[C@H](c3ccc(O)cc3)CC4=O)O[C@H](CO)[C@@H](O)[C@@H]2O)[C@H](O)[C@H](O)[C@H]1O	.	.	.	.	95	.	.	98
C=C[C@](C)(CC[C@@]1(C)C(C)CC(OC2OC(C)C(OC3OC(COC(C)=O)C(O)C(O)C3O)C(O)C2O)[C@@]2(C)C(C)=CCCC12)OC1OC(C)C(O[C@@H]2O[C@@H](C)C(O)C(O)[C@H]2O)C(O)C1O (some centres not stated)	.	.	.	.	54	.	.	58
